Shown is part of a subset that was picked to be rich in hits.
Fibroblast inh: blocks proliferation of human lung fibroblasts; AID 719; 85,000 tested, 1.1% active; viability, % at 10 µM; LL 47 human lung fibroblast viability, ATP luminescence; active compounds read low;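 active means viability at or below 50% in the single dose screen; inactive means viability above 50%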;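 further: compound exposure lasted 72 h before the ATP readout; 100% = median luminescence of untreated cell-only wells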
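material = human LL 47 lung fibroblast cells | dosing = compounds added from tenfold dosing solution, 0.1% DMSO final | timing = overnight cell rest, 72 h compound treatment at 37 °C | measured by = CellTiter-Glo luminescence measuring cellular ATP | evaluation = % viability versus median cells-only luminescence | control set = cell-only wells, no compound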
HCT116 bCat-KO: beta-catenin-lacking colon tumor cell growth suppression; HCT116 beta-catenin knockout viability, CellTiter-Glo, 60 h; active compounds read low; viability, % at 10 µM; 140,000 tested, 1.5% active; AID 818;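 active means viability at or under a set limit, the compound median less 4 SD, cut at about 6% in these data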;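 further: 0% = Hyamine 1622 control at 20 µM and 100% = untreated cell control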
H69AR growth 86K: growth inhibitors of human H69AR lung tumor cells; viability, % at 10 µM; 85,000 tested, 6% active; H69AR lung tumor viability, ATP luminescence, 72 h; active compounds read low; AID 598;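 active means viability at or below 40%; inactive means viability above 40%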;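 further: multidrug resistant small cell line overexpressing MRP-1 efflux transporter; 100% = mean luminescence of untreated control wells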
HUVEC inhibit: blocks proliferation of human endothelial cells; HUVEC proliferation, CellTiter-Glo luminescence, 72 h; active compounds read low; 86,000 tested, 1.1% active; viability, % at 10 µM (by protocol);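 active means viability at or below 30%; inactive means viability above 30%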;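 further: 100% = median luminescence of DMSO-only cell control wells on each plate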
PTEN del growth: PTEN-deleted cell growth suppression. 140,000 tested, 1.2% active. viability, % at 10 µM. AID 827. HCT116 PTEN-null viability, CellTiter-Glo, 60 h; active compounds read low;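 active means viability at or below a set limit, 4 SD under the median of all tested compounds, cut at about 3.7% in these data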;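 further: PTEN knockout HCT116 line with beta catenin targeted HCT116 as companion control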
* hit, by the source's call; · = not tested or not shown.

SMILES	Fibroblast inh	HCT116 bCat-KO	H69AR growth 86K	HUVEC inhibit	PTEN del growth
CN(C)C(=O)CCc1nc2sc3c(c2c(=O)[nH]1)CCCC3	103.7	96.8	91.4	101.2	112.5
COc1ccc(OC)c(C(=O)c2oc3ccccc3c2NC(C)=O)c1	·	60.0	22.0*	88.5	54.3
Cn1c(Cc2cccs2)nnc1SCC(=O)N1CCCc2ccccc21	101.5	102.1	91.6	84.3	103.8
C=CCc1c(C)c(C#N)c2nc3ccccc3n2c1N1CCN(C)CC1	95.8	·	46.0	101.3	·
Cc1ccc2nc(C)cc(Nc3ccc4c(c3)OCCO4)c2c1	·	9.9	·	·	12.2
COC(=O)c1ccc(CSc2nc(N3CCOCC3)c3c(c2C#N)CC(C)(C)OC3)o1	104.0	84.0	31.8*	92.8	80.0
Nc1ccc(Sc2nnnn2-c2ccccc2)c(Cl)c1	100.3	95.1	99.0	100.5	102.8
CCCCOC(=O)Cn1c2ccc(OC)cc2c2nc3ccccc3nc21	70.8	4.8*	28.4*	68.1	3.1*
O=C(O)CC(Cc1ccccc1)c1ccc2c(c1)OCO2 (stereo unspecified)	102.6	88.4	104.7	93.0	83.9
O=C(NCc1ccccc1)c1c(O)c2cccc3c2n(c1=O)CCC3	96.5	57.7	72.6	96.5	54.8
CS/C(=N\S(=O)(=O)c1ccccc1)c1ccccc1	·	96.5	·	·	101.8
Cc1ccc(CN2CCN(CC(=O)NC(C)c3ccc4c(c3)OCCO4)C2=O)cc1 (stereo unspecified)	108.8	94.1	102.3	102.0	95.0
COc1ccc(S(=O)(=O)Nc2ccc(O)c(Sc3ncn[nH]3)c2)cc1	92.0	97.5	91.8	86.4	88.9
CCN(CC(O)Cn1c2ccccc2c2ccccc21)S(=O)(=O)c1ccc(C)cc1 (stereo unspecified)	101.8	74.8	26.8*	27.0*	57.7
N#C/C(=C\c1ccccc1C(F)(F)F)C(=O)Nc1ccccc1	·	76.8	·	·	75.0
O=C(NCC1CCCO1)NC1(C(F)(F)F)Oc2ccccc2O1 (stereo unspecified)	77.7	70.0	21.0*	71.4	67.5
COc1cc(OC)cc(C(=O)NC2CCN(CC(=O)Nc3cccc4ccccc34)CC2)c1	106.2	97.5	38.8*	81.3	88.2
CN(C)c1oc(-c2ccccc2Cl)nc1P(=O)(c1ccccc1)c1ccccc1	·	79.5	·	·	59.7
CCOc1ccc(-c2cc(CCCC(=O)Nc3cccc(OC)c3)no2)cc1	55.3	20.2	22.8*	68.4	21.3
CCN=c1sc(C(=O)NCCc2ccccc2)cc(=O)n1CC	86.6	49.0	9.9*	58.8	55.9
COc1cc(-c2nnc(COc3ccc4cc(Br)ccc4c3)o2)cc(OC)c1OC	·	61.0	23.8*	45.9	72.0
CN1CCc2nc3sc(C(=O)C45CC6CC(CC(C6)C4)C5)c(N)c3cc2C1	·	3.5*	·	·	0.6*
C=Cn1ccnc1P(=S)(c1ccc2c(c1)c1ccccc1n2CC)c1nccn1C=C	51.5	25.5	13.4*	41.1	12.0
O=C(Cn1sc2ccccc2c1=O)NC12CC3CC(CC(C3)C1)C2	·	0.7*	·	·	1.1*
O=C(NN1CCOCC1)c1cc(-c2cccs2)nc2ccccc12	·	91.8	·	·	94.3
SMILES	Fibroblast inh	HCT116 bCat-KO	H69AR growth 86K	HUVEC inhibit	PTEN del growth
CCOc1ccc(-c2nnc3sc(-c4ccccc4OC)nn23)cc1	100.0	·	93.9	107.2	·
Cc1c(NC(=O)Cc2ccccc2)cccc1C(=O)NN1C(=O)c2ccccc2C1=O	·	89.4	·	·	108.2
N#CC1=C(N)N2C(=C(C#N)C1c1cccc(Br)c1)Nc1ccccc12 (stereo unspecified)	·	3.2*	·	·	2.0*
COc1ccc(-c2cc(-c3ccc(OC)c(OC)c3)n[nH]2)c(O)c1	86.2	26.4	53.5	95.8	32.2
CCN(CC)S(=O)(=O)c1ccc2c(c1)C(=NO)c1cc(S(=O)(=O)N(CC)CC)ccc1-2	37.9*	1.3*	2.6*	4.3*	2.8*
CC1(C)OC(=O)N(CCc2ccccc2)C1(C)O (stereo unspecified)	·	98.0	106.0	96.4	89.8
CCOC(=O)c1ccc(NC(=O)C2CCCN(S(=O)(=O)c3ccc(F)cc3)C2)cc1 (stereo unspecified)	94.3	9.2	19.5*	74.0	14.2
CCN1C(=O)/C(=C2\C=Cc3ccccc3N2CC)SC1=S	·	95.6	·	·	84.5
COC(=O)c1ccc(NC(=O)COc2ccc(S(=O)(=O)N3CCCCC3)cc2)cc1	86.3	86.4	57.9	99.0	76.3
Cc1ccc(C2NC(=S)NC3=C2C(=O)CC(C)(C)C3)cc1 (stereo unspecified)	·	76.3	·	·	85.5
N#C/C(=C\Nc1ccccc1SC(F)(F)F)c1nc(-c2ccc(Cl)cc2)cs1	·	47.3	·	·	42.9
COc1ccccc1-n1c(=O)oc2ccc(Cl)cc2c1=O	50.4	1.2*	1.5*	20.1*	1.9*
O=Cc1cn(CC(=O)N2CCCc3ccccc32)c2ccccc12	96.5	86.7	35.5*	93.3	85.8
CCCCOc1c(Cl)cc(CNC(C)(C)CO)cc1OCC	87.6	72.9	76.2	91.3	71.8
C=CCNc1nc(NCc2ccccc2)c(C#N)c2c1CN(C)CC2	57.7	45.2	29.5*	11.1*	46.4
Cc1cccc(N(C)C(=O)c2cc3cc4ccc(C)cc4nc3o2)c1	67.7	40.1	18.6*	60.4	41.9
Cc1ccc2[nH]c3c(N4CCN(Cc5ccccc5)CC4)ncnc3c2c1	77.3	21.7	71.0	13.6*	25.1
O=[N+]([O-])c1cc(C(F)(F)F)ccc1Sc1nccn1Cc1ccccc1	·	88.8	·	·	84.5
Oc1ccc(CN2CCN(Cc3ccccc3)CC2)c2cccnc12	94.8	2.4*	2.0*	105.9	2.0*
Cc1ccc(C(=O)Nc2ccc(Br)cc2)cc1S(=O)(=O)Nc1ccccn1	·	66.0	·	·	54.3
CCN(CC)S(=O)(=O)c1ccc(OC)c(NC(=S)Nc2ccc(C)c(C)c2)c1	·	88.8	·	·	90.7
COc1ccc(C2Nc3ccccc3C(=O)N2O)cc1CN1CCOCC1 (stereo unspecified)	·	77.1	·	·	94.2
Cc1cc2oc3c(c(=O)c2cc1C)C(c1cccc(Br)c1)N(Cc1ccco1)C3=O (stereo unspecified)	54.2	1.8*	4.5*	39.8	1.4*
COc1ccc(C(=O)c2c(C(F)(F)F)oc3c2C(=O)c2ccccc2C3=O)cc1OC	2.4*	1.3*	1.6*	4.7*	1.9*
Cc1ccc(-n2ncc3c(=O)[nH]c(SCC(=O)N4CCOCC4)nc32)cc1	90.2	86.9	56.3	90.9	104.4
SMILES	Fibroblast inh	HCT116 bCat-KO	H69AR growth 86K	HUVEC inhibit	PTEN del growth
O=C(N/N=C/c1ccc(Cl)cc1)c1sccc1OCc1ccc(F)cc1	·	6.0*	·	·	5.6
CNS(=O)(=O)c1ccc(NCC2COc3ccccc3O2)c([N+](=O)[O-])c1 (stereo unspecified)	·	87.3	·	·	90.6
O=C1c2ccccc2NC(c2ccc(-c3ccc(Br)cc3)o2)N1O (stereo unspecified)	·	4.5*	·	·	3.4*
Oc1ccccc1/C=N/Nc1cc(N2CCCC2)nc(N2CCCC2)n1	·	24.5	·	·	20.7
Cc1cc(N2CCOCC2)nc(NCc2ccccc2)n1	93.1	93.2	90.7	114.9	75.0
CC(C)(C)NC(=O)c1cccc(NC(=O)c2ccco2)c1	107.5	102.3	63.1	107.1	91.7
